The results in this text go back to ChEMBL document CHEMBL3525987, “Assessment of exposure of metabolites in preclinical species and humans at steady state from the single-dose radiolabeled absorption, distribution, metabolism, and excretion studies: a case study” (Drug Metab Dispos, 2012).

A word on the Tmax: it is the time from dosing to the highest level.

What all share (settings): in vivo
The test system of data set [1] is Homo sapiens. As to the kind of experiment: Tmax as total radioactivity in human plasma at 100 mg, po administered as single dose by LC-MS/MS analysis. The class given is ADME, organism-based. More on the design: dosed compound name [14C]lixivaptan. The method in brief: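 Single oral 100 mg [14C]drug to healthy male volunteers; plasma at 0.25-144 h. Parent by validated LC-MS/MS, total radioactivity by LSC as ng-equiv/ml; Tmax from observed data; t1/2 = 0.693/kel from log-linear terminal regression.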

The subject of data set [2] is Canis familiaris. As to the kind of experiment: Drug level in beagle dog plasma at 10 mg/kg, po administered as single dose measured after 8 hrs by liquid scintillation counting. In kind it is ADME, organism-based, Canis lupus familiaris. Also noted: dose 10 mg/kg, dosed compound name [14C]lixivaptan, route oral. The method in brief:
(§1)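 Four male beagles fasted 18 h were gavaged once with [14C]lixivaptan at 10 mg/kg (2 ml/kg). The 5.0 mg/ml suspension was in deionized water with pluronic F68 (1.04 µCi/mg). Jugular K2EDTA plasma was taken at 2, 8 and 24 h and extracted twice with 2 volumes of acetonitrile. Profiling used C18 radio-HPLC (ammonium formate/acetonitrile gradient) with on-line flow scintillation detection. Each peak is reported as percent of plasma radioactivity.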

The test system of data set [3] is Rattus norvegicus. As to the kind of experiment: AUC(0 to t) as total radioactivity in male Sprague-Dawley rat plasma at 10 mg/kg, po administered as single dose via gavage by LC-MS/MS analysis. The class given is ADME, organism-based. More on the design: dose 10 mg/kg, dosed compound name [14C]lixivaptan, route oral. The method, boiled down: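 Jugular-cannulated Sprague-Dawley rats (5/gender) were fasted 18 h and gavaged once with 10 mg/kg [14C]lixivaptan suspended in water/pluronic F68. K2EDTA blood was taken at 0.25–168 h, with donor blood replaced from 1 h on. Total radioactivity was read by LSC (ng-equiv/ml) and parent by validated LC-MS/MS. Noncompartmental Cmax, log-linear kel and trapezoidal AUC followed.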

Data set [4] has as its system Homo sapiens. As to the kind of experiment: AUC (0 to 24 hrs) in human at 100 mg, po administered as single dose. The class given is ADME, organism-based, Plasma. Also noted: time < 24 hr, dose 100 mg, route oral, dosed compound name [14C]lixivaptan. The method in brief:
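Healthy young men fasted 10 h and took one oral dose of [14C]lixivaptan, 100 mg (200 µCi) as two capsules with water, eating 4 h later. Plasma from each subject at 0.5, 2, 4, 8, 12, 24 and 36 h was acetonitrile-extracted and profiled by C18 radio-HPLC (formic acid/acetonitrile gradient) with flow detection. Component concentrations were % of radioactivity × total plasma radioactivity, giving AUC0-24 in ng-equiv.h/ml.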

The subject of data set [5] is Canis familiaris. As to the kind of experiment: Cmax as total radioactivity in male beagle dog plasma at 10 mg/kg, po administered as single dose by LC-MS/MS analysis. More on the design: dose 10 mg/kg, dosed compound name [14C]lixivaptan, route oral. In kind it is ADME, organism-based, Canis lupus familiaris. The method, boiled down: (§2)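 Four male beagles were fasted 18 h and gavaged once with 10 mg/kg (2 ml/kg) [14C]lixivaptan as a 5.0 mg/ml water/pluronic F68 suspension. Jugular K2EDTA blood was sampled from 0.25 to 168 h. Plasma total radioactivity was counted by LSC as ng-equiv/ml and lixivaptan by validated LC-MS/MS. Noncompartmental Cmax, t1/2 and trapezoidal AUC were derived.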

For data set [6], the system named is Canis familiaris. As to the kind of experiment: Drug level in beagle dog plasma at 10 mg/kg, po administered as single dose measured after 2 hrs by liquid scintillation counting. In kind it is ADME, organism-based, Canis lupus familiaris. Also noted: dose 10 mg/kg, dosed compound name [14C]lixivaptan, route oral. The method, boiled down: as §1
For data set [7], the system named is Homo sapiens. As to the kind of experiment: Cmax as total radioactivity in human plasma at 100 mg, po administered as single dose by LC-MS/MS analysis. The class given is ADME, organism-based. More on the design: dose 100 mg, route oral, dosed compound name [14C]lixivaptan. The method in brief: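 Fasted healthy males took one oral 100 mg (200 µCi) [14C]lixivaptan dose. Plasma was drawn from predose to 144 h. Total radioactivity was measured by LSC and converted to ng-equiv/ml via the dose specific activity; lixivaptan by validated LC-MS/MS. Noncompartmental analysis: Cmax observed; kel by log-linear regression; AUC0-t by linear trapezoid; extrapolation as Cest/kel.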

In data set [8] the test system is Rattus norvegicus. As to the kind of experiment: Tmax as total radioactivity in male Sprague-Dawley rat plasma at 10 mg/kg, po administered as single dose via gavage by LC-MS/MS analysis. The class given is ADME, organism-based. More on the design: dose 10 mg/kg, dosed compound name [14C]lixivaptan, route oral. The method in brief: (§3)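 Jugular-vein cannulated SD rats (5/gender) given gavage [14C]drug 10 mg/kg in pluronic F68/water; K2EDTA blood 0.25-168 h with donor blood replacement. Parent by validated LC-MS/MS, radioactivity by LSC; Tmax observed; t1/2 = 0.693/kel by terminal log-linear regression.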

The nature of data set [9]: Drug recovery in urine of male Sprague-Dawley rat at 10 mg/kg, po administered as single dose via gavage measured after 168 hrs by liquid scintillation counting. The class given is ADME, organism-based. More on the design: dose 10 mg/kg, dosed compound name [14C]lixivaptan, route oral. The method, boiled down:
(§4)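 Intact SD rats (3/gender) dosed by gavage with [14C]drug 10 mg/kg (10 ml/kg, pluronic F68/water), housed in metabolism cages; urine and feces at 0-8, 8-24 h, then every 24 h to 7 days. Urine counted by LSC; feces homogenized 20% w/w in water, combusted, trapped CO2 counted; cage wash/debris included; % of dose.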

Data set [10] concerns Rattus norvegicus. In words: Drug recovery in cage wash/debris of female Sprague-Dawley rat at 10 mg/kg, po administered as single dose via gavage measured after 168 hrs by liquid scintillation counting. In kind it is ADME, organism-based. More on the design: dose 10 mg/kg, dosed compound name [14C]lixivaptan, route oral. The method, boiled down: as §4
Data set [11] deals with Rattus norvegicus. As to the kind of experiment: AUC (0 to 24 hrs) in male Sprague-Dawley rat at 10 mg/kg, po administered as single dose via gavage. The class given is ADME, organism-based, Plasma. Also noted: time < 24 hr, dose 10 mg/kg, dosed compound name [14C]lixivaptan, route oral. The method in brief: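 Sprague-Dawley rats (9/gender) were fasted 18 h and gavaged once with [14C]lixivaptan at 10 mg/kg (10 ml/kg), about 29.8 µCi/mg, suspended in deionized water with pluronic F68. Plasma came by cardiac puncture under isoflurane at 1, 8 and 24 h (3/gender/time) and was extracted twice with 2 volumes of acetonitrile. C18 radio-HPLC with a flow scintillation detector gave percent of plasma radioactivity per peak.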

In data set [12] the test system is Canis familiaris. In words: AUC(0 to t) as total radioactivity in male beagle dog plasma at 10 mg/kg, po administered as single dose by LC-MS/MS analysis. The class given is ADME, organism-based, Canis lupus familiaris. Also noted: dose 10 mg/kg, dosed compound name [14C]lixivaptan, route oral. The method, boiled down: as §2
The subject of data set [13] is Rattus norvegicus. In words: Half life as total radioactivity in male Sprague-Dawley rat plasma at 10 mg/kg, po administered as single dose via gavage by LC-MS/MS analysis. Also noted: dose 10 mg/kg, dosed compound name [14C]lixivaptan, route oral. The class given is ADME, organism-based. The method, boiled down:
as §3

The subject of data set [14] is Rattus norvegicus. As to the kind of experiment: Total Drug recovery in male Sprague-Dawley rat at 10 mg/kg, po administered as single dose via gavage measured after 168 hrs by liquid scintillation counting. More on the design: dose 10 mg/kg, dosed compound name [14C]lixivaptan, route oral. The class given is ADME, organism-based. The method in brief: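 Intact rats, 3/gender, given [14C]drug as a suspension in deionized water with pluronic F68 (10 ml/kg, ~29.8 μCi/mg), fasted 18 h before dosing, fed 4 h after. Urine and feces collected at 0-8, 8-24 h, then every 24 h for 7 days. Feces homogenized, combusted and counted; urine counted by LSC in duplicate. Recovery is % of dose, including cage wash/debris.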

Data set [15] deals with Canis familiaris. In words: AUC (0 to 24 hrs) in beagle dog at 10 mg/kg, po administered as single dose. In kind it is ADME, organism-based, Canis lupus familiaris, Plasma. More on the design: time < 24 hr, dose 10 mg/kg, dosed compound name [14C]lixivaptan, route oral. The method in brief:
as §1

Data set [16] relates to Canis familiaris. In words: AUC(0 to infinity) as total radioactivity in male beagle dog plasma at 10 mg/kg, po administered as single dose by LC-MS/MS analysis. More on the design: time infinity, dose 10 mg/kg, dosed compound name [14C]lixivaptan, route oral. The class given is ADME, organism-based, Canis lupus familiaris. The method, boiled down:
as §2

The test system of data set [17] is Homo sapiens. In words: Drug level in human plasma at 100 mg, po administered as single dose measured after 2 hrs by liquid scintillation counting. In kind it is ADME, organism-based. More on the design: dosed compound name [14C]lixivaptan. The method in brief:
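Healthy male volunteers fasted ≥10 h, given single oral 100 mg (200 µCi) [14C]drug as two 50-mg capsules with 250 ml water. Plasma (from ~50 ml blood) at 0.5, 2, 4, 8, 12, 24, 36 h, profiled per subject. Acetonitrile extraction, C18 radio-HPLC with 0.2% formic acid acetonitrile/water gradient, on-line radioactivity detection as % plasma radioactivity; ng-equiv/ml from % × total radioactivity.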

Consider `Cc1ccc(F)cc1[14C](=O)Nc1ccc(C(=O)N2Cc3cccn3Cc3ccccc32)c(Cl)c1`, for which the Tmax in the data set on Homo sapiens [1] came to 1.2 h; in the data set on Rattus norvegicus [8] it was 3.2 h. The Compound recovery is given as 14.9% with Canis familiaris [2], 21.2% in the data set with Canis familiaris [6] and 13.4% in the data set on Homo sapiens [17]. The AUCt with Rattus norvegicus [3] worked out at 65700 ng.Eq.hr/ml; with Canis familiaris [12], 82800 ng.Eq.hr/ml. Also, the AUC is given as 1860 ng.Eq.hr/ml with Homo sapiens [4], 632 ng.Eq.hr/ml with Rattus norvegicus [11], 11200 ng.Eq.hr/ml in the data set with Canis familiaris [15] and 94900 ng.Eq.hr/ml in the data set on Canis familiaris [16]. Further, the Cmax in the data set on Canis familiaris [5] was determined as 3570 ngequiv/ml; in the data set on Homo sapiens [7], 1770 ngequiv/ml. The Radiolabel recovery in [9] stood at 5.77%; in the data set on Rattus norvegicus [10], 3.51%; in the data set with Rattus norvegicus [14], 99%. Moreover, in the data set with Rattus norvegicus [13], the t1/2 was found to be 36.6 h.
